Calls of active or inactive are those of the source.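 Rule for the calls: active = at least 30% inhibition of the enzyme at any tested dose; inactive = the rest.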
Molecular target: M17 leucyl aminopeptidase (Plasmodium falciparum 3D7)
Assay: PfM17LAP leucine aminopeptidase inhibitors, dose response, counter-screen for PfM18AAP inhibitor project, biochemical, QFRET, set 2 (AID 602220)
Settings: recombinant PfM17LAP, H-Leu-NHMec fluorogenic cleavage
Method in brief: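 System: purified recombinant PfM17LAP, M17 leucine aminopeptidase of Plasmodium falciparum / Input: PfM17LAP at 5 µg/mL final / Reagent: fluorogenic substrate H-Leu-NHMec at 0.1 mM final / Doses: 10 points, 1:2 steps, 100–0.2 µM / Schedule: 90 min reaction, room temperature / Signal: fluorescence of released NHMec, excitation 370 nm, emission 460 nm / Replicates: triplicate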

Structure (SMILES)	IC50 [µM]
Oc1ccc(CCNc2c3ccccc3nc3ccccc23)cc1O	14.2
CN1CCN(CCc2ccc(O)c(O)c2)CC1	94.3
CCc1ccc(NC(=O)Cc2nc(-c3ccc(O)c(O)c3)cs2)cc1	57.8
CN1CCN(CCCc2ccc(O)c(O)c2)CC1	73.8
Oc1ccc(-c2csc(Nc3ncccn3)n2)cc1O	12.3
Oc1ccc(-c2csc(NC3CCCC3)n2)cc1O	29.8
Oc1ccc(CCNc2ccnc3ccccc23)cc1O	30.1
CN1CCN(c2nc(-c3ccc(O)c(O)c3)cs2)CC1	29.4

Same assay, conditions: recombinant PfM17LAP, H-Leu-NHMec fluorogenic cleavage; at 100 µM (top of the series)

Structure (SMILES)	inhibition
COc1ccc(CCNC(c2ccccc2)c2ccccc2)cc1OC	inactive
COc1ccc(CCCN2CCN(C)CC2)cc1OC	inactive
